Test results published in ChEMBL document CHEMBL4152358, “In vitro and in vivo anti-inflammatory properties of imine resveratrol analogues” (Bioorg Med Chem, 2018).
pIC50: −log10 of the molar value. Active and inactive are the calls of the source. No cut-off for these calls is given here.

Columns and labels:
RAW264.7 [1] = test: Cytotoxicity against mouse RAW264.7 cells assessed as reduction in cell viability at 50 uM after 48 hrs by MTT assay; type: cell-based; settings: raw264.7, 48 h
Outline: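 RAW264.7 cells seeded at 2 x 10⁵/well and grown 24 h, then exposed to 25 or 50 µM (ethanol ≤1%) for 48 h. MTT 0.5 mg/mL added for 2 h at 37 °C, formazan dissolved in DMSO, OD read at 595 nm. Viability given relative to untreated control, mean SD.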

Peritoneal macrophage = test: Cytotoxicity against C57/BL6 mouse peritoneal macrophages assessed as reduction in cell viability at 50 uM after 48 hrs by MTT assay; type: cell-based
J774.A1 = test: Antiinflammatory activity in mouse J774A.1 cells assessed as inhibition of LPS-induced IL-1beta production by measuring IL-1beta levels incubated with LPS for 1 hr followed by compound addition measured after 24 hrs by ELISA (reference value: 382.3 +/- 50 pg/ml); type: functional
RAW264.7 [2] = test: Immunomodulatory activity in LPS-stimulated mouse RAW264.7 cells assessed as decrease in MHC-2 expression at 50 uM incubated with LPS for 1 hr followed by compound addition measured after 24 hrs by flow cytometry; type: functional, cell-based
Outline: (§1)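 RAW 264.7 cells (4 x 10⁵/well, triplicate) given E. coli LPS 1 µg/mL for 1 h, then treated at 50 µM for 24 h. Cells Fc-blocked with anti-CD16/32 and stained with FITC anti-CD80, anti-CD86 or anti-MHC II (I-A^b). Two independent experiments.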

[3] = Antioxidant activity assessed as DPPH radical scavenging activity after 30 mins by spectrophotometric method; type: functional
Outline: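 Left 30 min at room temperature in the dark and absorbance read at 510 nm. IC50 taken graphically from the linear range of the concentration versus scavenging plot. Run twice, each in triplicate.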

RAW264.7 [4] = test: Antiinflammatory activity in mouse RAW264.7 cells assessed as inhibition of LPS-induced IL-6 production by measuring IL-6 levels incubated with LPS for 1 hr followed by compound addition measured after 48 hrs by ELISA (reference value: 2.9 +/- 0.3 ng/ml); type: functional
RAW264.7 [5] = test: Antiinflammatory activity in mouse RAW264.7 cells assessed as inhibition of LPS/IFNgamma-induced NO production at 50 uM incubated with LPS/IFNgamma for 1 hr followed by compound addition measured after 48 hrs by Griess assay relative to control; type: functional
RAW264.7 [6] = test: Antiinflammatory activity in mouse RAW264.7 cells assessed as inhibition of LPS-induced CCL-2 production by measuring CCL-2 levels incubated with LPS for 1 hr followed by compound addition measured after 48 hrs by ELISA (reference value: 12.73 +/- 0.10 ng/ml); type: functional
RAW264.7 [7] = test: Immunomodulatory activity in LPS-stimulated mouse RAW264.7 cells assessed as decrease in CD80 expression at 50 uM incubated with LPS for 1 hr followed by compound addition measured after 24 hrs by flow cytometry; type: functional, cell-based; outline: as §1
RAW264.7 [8] = test: Antiinflammatory activity in mouse RAW264.7 cells assessed as inhibition of LPS-induced TNFalpha production by measuring TNFalpha levels incubated with LPS for 1 hr followed by compound addition measured after 48 hrs by ELISA (reference value: 58.6 +/- 7.4 ng/ml); type: functional
RAW264.7 [9] = test: Antiinflammatory activity in mouse RAW264.7 cells assessed as inhibition of LPS-induced IL-12 production by measuring IL-12 levels incubated with LPS for 1 hr followed by compound addition measured after 48 hrs by ELISA (reference value: 4839.2 +/- 2.2 pg/ml); type: functional
RAW264.7 [10] = test: Antiinflammatory activity in mouse RAW264.7 cells assessed as inhibition of LPS/IFNgamma-induced NO production by measuring NO levels incubated with LPS/IFNgamma for 1 hr followed by compound addition measured after 48 hrs by Griess assay (reference value: 55 +/- 2.6 microM); type: functional
B-cell line = test: Antiproliferative activity against LPS-induced B cells isolated from splenocytes of C57/BL6 mouse at 50 uM incubated with LPS for 1 hr followed by compound addition measured after 72 hrs by MTT assay; type: functional, cell-based
Outline: (§2)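 C57BL/6 splenocytes (1x10⁵/well) cultured in RPMI 1640 with 10% FBS. Stimulated 1 h with Con A 5 µg/mL (T cells) or E. coli LPS 1 µg/mL (B cells) at 37°C, 5% CO₂. Treated at 50 µM and cultured 72 h more, then read by MTT. Expressed as % proliferation relative to untreated stimulated cells.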

Murine T-cell line = test: Antiproliferative activity against Con-A-induced T cells isolated from splenocytes of C57/BL6 mouse at 50 uM incubated with Con-A for 1 hr followed by compound addition measured after 72 hrs by MTT assay; type: functional, cell-based; outline: as §2
Mus musculus [11] = test: Antiinflammatory activity in croton oil-induced Balb/c mouse ear edema model assessed as inhibition of leucocyte infiltration at 0.1 mg/ear administered topically immediately post croton oil treatment and measured after 4 hrs by hematoxylin and eosin staining based light microscopic method; type: functional, organism-based
Outline: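 Ear plugs from the 4 h croton oil edema test in Balb/c mice were fixed 24 h in 70% ethanol, kept in 10% formalin, paraffin-embedded and cut at 4 µm. Sections stained with H&E and leucocyte infiltration judged qualitatively by light microscopy at 400x.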

Mus musculus [12] = test: Antiinflammatory activity in Balb/c mouse ear edema model assessed as inhibition of croton oil-induced ear edema at 0.1 mg/ear administered topically immediately post croton oil treatment and measured after 4 hrs relative to control; type: functional
Outline: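 Female Balb/c mice 8–10 weeks old (n = 6/group). 20 µL of 2.5% v/v croton oil applied to the inner surface of the right ear, acetone vehicle to the left. Treatment given topically straight after, 0.1 mg/ear in 20 µL, with acetone as negative control. Killed at 4 h and 6 mm plugs taken from both ears. Edema read as right minus left ear plug weight, mean S.D.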

RAW264.7 [13] = test: Immunomodulatory activity in LPS-stimulated mouse RAW264.7 cells assessed as decrease in CD86 expression at 50 uM incubated with LPS for 1 hr followed by compound addition measured after 24 hrs by flow cytometry; type: functional, cell-based; outline: as §1
Mus musculus [14] = test: Inhibition of myeloperoxidase activity in ear tissue of croton oil-induced Balb/c mouse ear edema model at 0.1 mg/ear administered topically immediately post croton oil treatment by spectrophotometric method; type: functional, organism-based
Outline: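 Ear tissue homogenized in PBS and the pellet resuspended in 0.5% HTAB, then given 3 freeze/thaw cycles. Cleared supernatant mixed 1:1 with 6 mM o-phenylenediamine in 10 mM citrate pH 4.5, with 20% H₂O₂ added. Stopped after 15 min with 1 M H₂SO₄ and read spectrophotometrically.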

Mus musculus [15] = test: Effect on IL-1beta production in ear tissue of croton oil-induced Balb/c mouse ear edema model at 0.1 mg/ear administered topically immediately post croton oil treatment by ELISA; type: functional, organism-based
Outline: (§3)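 Half of each ear plug from the 4 h croton oil edema test (topical 0.1 mg/ear) was homogenized in extraction buffer (BSA 0.5%, PMSF 0.1%, […], EDTA 10mM, aprotinin 20kIU/ml) and spun at 440g for 15 min at 4 °C. IL-1β, IL-6 or CCL-2 in the supernatant measured by ELISA.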

RAW264.7 [16] = test: Cytotoxicity against mouse RAW264.7 cells assessed as reduction in cell viability at >= 100 uM after 48 hrs by MTT assay; type: cell-based; settings: raw264.7, 48 h
Mus musculus [17] = test: Inhibition of CCL-2 production in ear tissue of croton oil-induced Balb/c mouse ear edema model at 0.1 mg/ear administered topically immediately post croton oil treatment by ELISA; type: functional, organism-based; outline: as §3
Mus musculus [18] = test: Inhibition of IL-6 production in ear tissue of croton oil-induced Balb/c mouse ear edema model at 0.1 mg/ear administered topically immediately post croton oil treatment by ELISA; type: functional, organism-based; outline: as §3

Compound | pIC50 [3] | Activity (RAW264.7 [1]) | Activity (Peritoneal macrophage) | Activity (J774.A1) [pg/mL] | Activity (RAW264.7 [2]) | Activity (RAW264.7 [4]) [ng/mL] | inhibition at 50 µM (RAW264.7 [5]) [%] | Activity (RAW264.7 [6]) [ng/mL] | Activity (RAW264.7 [7]) | Activity (RAW264.7 [8]) [ng/mL] | Activity (RAW264.7 [9]) [pg/mL] | Activity (RAW264.7 [10]) [µM] | Activity (B-cell line) | Activity (Murine T-cell line) | other results
COc1ccc(/C=N/Nc2ccc([N+](=O)[O-])cc2[N+](=O)[O-])cc1O | – | Toxic | Toxic | – | – | – | – | – | – | – | – | – | – | – | –
O=C(O)c1ccc(/C=N/Nc2ccc([N+](=O)[O-])cc2[N+](=O)[O-])cc1 | – | Toxic | Toxic | – | – | – | – | – | – | – | – | – | – | – | –
O=[N+]([O-])c1ccc(N/N=C/c2cc(Br)ccc2O)c([N+](=O)[O-])c1 | – | Toxic | Toxic | – | – | – | – | – | – | – | – | – | – | – | –
C[C@@H]1C[C@H]2[C@@H]3CCC4=CC(=O)C=C[C@]4(C)[C@@]3(F)[C@@H](O)C[C@]2(C)[C@@]1(O)C(=O)CO [DEXAMETHASONE] | – | – | – | – | – | – | – | – | – | – | – | – | – | – | inhibition of leucocyte infiltration (qualitative) (Mus musculus [11]): Active; inhibition (INH) (Mus musculus [12]): 90%
O=C(O)c1ccc(/C=N/Nc2ccccc2)cc1 | – | Toxic | Toxic | – | – | – | – | – | – | – | – | – | – | – | –
O=[N+]([O-])c1ccc(/C=N/c2ccccc2S)cc1 | – | Toxic | Toxic | – | – | – | – | – | – | – | – | – | – | – | –
COc1ccc(/C=N/Nc2ccccc2)c(O)c1 | – | Toxic | Toxic | – | – | – | – | – | – | – | – | – | – | – | –

The next lines start with results.

pIC50 [3] | Compound | Activity (RAW264.7 [1]) | Activity (Peritoneal macrophage) | Activity (J774.A1) [pg/mL] | Activity (RAW264.7 [2]) | Activity (RAW264.7 [4]) [ng/mL] | inhibition at 50 µM (RAW264.7 [5]) [%] | Activity (RAW264.7 [6]) [ng/mL] | Activity (RAW264.7 [7]) | Activity (RAW264.7 [8]) [ng/mL] | Activity (RAW264.7 [9]) [pg/mL] | Activity (RAW264.7 [10]) [µM] | Activity (B-cell line) | Activity (Murine T-cell line) | other results
4.31 | Oc1ccc(/C=N/c2ccccc2O)c(O)c1 | – | – | 188.3 | inactive | 2.3 | 90 | 5.5 | Active | 44.8 | 9.3 | 14.6 | – | – | –
4.44 | Oc1ccccc1/C=N/c1ccccc1O | – | – | 62.3 | inactive | 2.5 | 90 | 7.2 | inactive | 58.4 | 5.5 | 5.9 | Active | Active | –
4.47 | O=C(O)c1ccccc1/C=N/c1ccccc1O | – | – | 76.7 | inactive | 2.3 | – | 6.1 | inactive | 57.4 | 34 | 22.6 | Active | Active | –
4.18 | Oc1ccc(/C=C/c2cc(O)cc(O)c2)cc1 [RESVERATROL] | Non-Toxic | – | 159.7 | inactive | 1.6 | 25 | 6.6 | Active | 31 | 1036 | 44.5 | Active | Active | Activity (RAW264.7 [13]): Active; inhibition (Mus musculus [14]): Active; inhibition of leucocyte infiltration (qualitative) (Mus musculus [11]): Active; Activity (Mus musculus [15]): inactive; Activity (RAW264.7 [16]): Toxic; inhibition (INH) (Mus musculus [12]): 40%; inhibition (Mus musculus [17]): inactive; inhibition (Mus musculus [18]): inactive
4.44 | O=C(O)c1ccc(/C=N/c2ccccc2O)cc1 | – | – | 53.4 | inactive | 2.2 | 90 | 3.7 | Active | 30.6 | 12.7 | 9.5 | Active | Active | Activity (RAW264.7 [13]): Active; inhibition (Mus musculus [14]): Active; inhibition of leucocyte infiltration (qualitative) (Mus musculus [11]): Active; Activity (Mus musculus [15]): inactive; inhibition (INH) (Mus musculus [12]): 40%; inhibition (Mus musculus [17]): Active; inhibition (Mus musculus [18]): Active
4.34 | COc1ccc(/C=N/c2ccccc2O)cc1 | – | – | 88.2 | inactive | 2.1 | 90 | 7.9 | Active | 44.2 | 4.7 | 4.8 | Active | Active | Activity (RAW264.7 [13]): Active; inhibition (Mus musculus [14]): Active; inhibition of leucocyte infiltration (qualitative) (Mus musculus [11]): Active; Activity (Mus musculus [15]): inactive; inhibition (INH) (Mus musculus [12]): 40%; inhibition (Mus musculus [17]): Active; inhibition (Mus musculus [18]): Active
4.46 | COc1ccc(/C=N/c2ccccc2O)cc1O | – | – | 120.3 | inactive | 2.4 | 90 | 9.7 | Active | 60.5 | 7.7 | 8.1 | – | – | –
